Structures are written as SMILES. Activity calls are given as the source filed them. No cut-off for these calls is given here.

Experiment [1] can be described thus: Binding affinity to DNA (unknown origin) at 5 mg/mL by RP-TLC plate analysis. In a few lines: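 Reversed-phase C18 TLC plates pre-developed in methanol/water 8:2. Compound spotted at origin (5 mg/mL in methanol), then DNA (1 mg/mL in water/methanol 8:2) applied at the same spot. Plates developed in the same eluent; DNA located by anisaldehyde spray (blue). Ethidium bromide as positive control.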

The nature of experiment [2]: Displacement of methyl green from DNA (unknown origin) after 24 hrs. In a few lines: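 DNA-methyl green complex was stirred in 0.05 M Tris-HCl pH 7.5 with 7.5 mmol MgSO4 at 37 °C for 24 h. Compound was dried down from EtOH in tubes and the DNA-methyl green solution added. A630 was read initially and after 24 h dark incubation at room temperature, corrected and normalized to untreated complex. IC50 is the concentration giving a 50% absorbance decrease; mean ± SD, n = 6.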

In general, IC50 refers to the concentration that gives 50% inhibition. Regarding `CC[n+]1c(-c2ccccc2)c2cc(N)ccc2c2ccc(N)cc21.[Br-]` [HOMIDIUM BROMIDE], in experiment [1], the outcome was Active. The compound also yielded an IC50 in experiment [2] of 4 ng/mL.

The record behind these values is ChEMBL document CHEMBL2375313, “Synthesis, in vitro antitumor evaluation and DNA-binding study of novel tetrahydroquinolines and some derived tricyclic and tetracyclic ring systems” (Eur J Med Chem, 2013).
